Rows were chosen to be rich in hits. Some 1.9% of all compounds tested hit in one or more screens of this group.
DAGLB inhibitor: diacylglycerol lipase beta (human) inhibition; Q8NCG7; AID 504411; hit rate 0.059% among 340,000; HEK293T DAGLB membrane lysate, EnzChek fluorogenic substrate; inhibition, % at 5.17 µM; in the data active means inhibition above about 34%;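 further: 0% = enzyme with vehicle and 100% = wells lacking enzyme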
PLC-beta3 inh: inhibitors of human phospholipase C beta3. Q01970. Purified PLC-beta3, fluorogenic substrate, fluorescence. inhibition, % at 12.2 µM. AID 720704. hit rate 0.18% among 370,000; in the data active means inhibition above about 11%;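 further: 0% = median of compound wells on plate and 100% = full blocker control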
sPLA2-III inh: Blocks human group III sPLA2 activity; inhibition, % at 12.2 µM; hit rate 0.56% among 370,000; QFRET BODIPY PC-A2 liposome hydrolysis, fluorescence;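 active means inhibition above mean plus 3 SD of compounds lying within the high and low control bounds, cut at about 19% in these data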;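 further: 0% = median of test compound wells and 100% = no enzyme DMSO wells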
Target sequence (Q9NZ20 whole entry, looked up): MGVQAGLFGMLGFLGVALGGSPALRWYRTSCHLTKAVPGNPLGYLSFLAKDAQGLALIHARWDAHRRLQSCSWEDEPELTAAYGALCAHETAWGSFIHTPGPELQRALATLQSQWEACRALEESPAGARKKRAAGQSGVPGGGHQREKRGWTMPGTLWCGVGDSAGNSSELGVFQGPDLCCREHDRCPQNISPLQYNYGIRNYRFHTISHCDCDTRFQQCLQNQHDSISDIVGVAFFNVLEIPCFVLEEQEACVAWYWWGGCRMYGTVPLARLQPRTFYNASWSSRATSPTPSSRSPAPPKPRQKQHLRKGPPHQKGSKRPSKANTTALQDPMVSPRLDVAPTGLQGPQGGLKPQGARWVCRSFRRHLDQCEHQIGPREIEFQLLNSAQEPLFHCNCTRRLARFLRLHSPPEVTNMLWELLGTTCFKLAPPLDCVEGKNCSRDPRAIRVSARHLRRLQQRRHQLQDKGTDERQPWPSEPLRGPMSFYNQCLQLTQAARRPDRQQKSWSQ
TbMetRS inhib: Trypanosoma brucei MetRS inhibition | purified T. brucei MetRS, ATP depletion, Kinase-Glo luminescence | inhibition, % at 11.9 µM | hit rate 0.4% among 360,000 | AID 624268;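 active means inhibition above a per-plate cutoff of the control wells' mean inhibition plus 3 SD, cut at about 5.5% in these data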;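 further: 0% = DMSO wells median and 100% = median of wells with control inhibitor compound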
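assay system = parasite MetRS enzyme | timing = 15 min preincubation, 2 h reaction, all 25 °C | evaluation = percent inhibition relative to median high and low control wells | medium = HEPES buffer containing pyrophosphatase, BSA, spermine, DTT | compound = single dose, 11.9 µM final nominal, 0.9% final DMSO | detection = Kinase-Glo luminescence, ATP depletion format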
PLC-gamma1 inh: inhibitors of human phospholipase C gamma1; AID 720700; hit rate 0.84% among 370,000; purified PLC-gamma1, fluorogenic substrate, fluorescence; P19174; inhibition, % at 12.2 µM
PLCg1 ctr: inhibits human PLC-gamma1 in PLC-beta3 counter-screen. hit rate 3.1% among 3,300. purified PLC-gamma1, fluorogenic substrate, fluorescence. shares compounds with PLC-gamma1 inh. inhibition, % at 12.3 µM
PLCb3 confirm: human PLC-beta3 inhibition, confirmation; shares compounds with PLC-gamma1 inh; purified PLC-beta3, fluorogenic substrate fluorescence; inhibition, % at 12.3 µM; hit rate 1% among 3,300; AID 743261; in the data active means inhibition above about 11%
* hit, by the source's call; x = no result given. Unless noted, no stated cut-off is given here; in the data, active means inhibition above about 9.5%; inactive means the rest.

SMILES	DAGLB inhibitor	PLC-beta3 inh	sPLA2-III inh	TbMetRS inhib	PLC-gamma1 inh	PLCg1 ctr	PLCb3 confirm
O=C(N[C@@H](Cc1cccnc1)C(=O)N1CCC[C@H]1C(=O)NCCc1ccccc1Cl)C1CC1	x	0	4	x	-1	x	x
Cn1cccc1-c1nc2ccc(NC(=O)c3ccc([N+](=O)[O-])cc3)cc2[nH]1	6	9	-16	0	14*	2	5
Cc1cc(NC(=O)c2cccs2)ccc1NC(=O)Cc1ccccc1	3	3	-7	-1	-3	x	x
O=C(N/N=C/c1ccc(OC(=O)c2cccs2)cc1)c1ccc(F)cc1	-2	11*	4	0	10*	-1	5
O=C(CSCC(=O)N1CCOCC1)Nc1nc(-c2ccccc2)cs1	0	-9	1	0	3	x	x
CCOc1ccc(NC(=O)CC2CC(C)(C)OC2=O)cc1 (stereo not given)	-5	1	0	-1	0	x	x
O=C(CSCC(=O)N1CCOCC1)Nc1ccccc1	3	5	13	-1	11*	-8	-2
COC(=O)CC#C[C@H](C)[C@@H](NS(C)(=O)=O)C1CCCCC1	x	3	-5	x	-4	x	x
CCOC(=O)C1(CCCc2ccccc2)CCN(C(=O)C(C)n2cncn2)CC1 (stereo not given)	2	-48	-3	0	9.5*	-5	3
COc1cc(OC)cc(C(=O)NCC(=O)OCC(=O)N2c3ccccc3NC(=O)C2(C)C)c1	0	-1	8	-1	11*	5	1
CCn1cc(C(=O)O)c(=O)c2ccc(C)nc21	2	3	7	-2	10*	-5	-6
Cc1cccc(C(=O)N[C@H]2CC[C@@]34CCCN3C(=O)CCC[C@H]4[C@H]2C)c1	x	5	2	x	-1	x	x
CCOc1ccc(C(=O)N(CN2CCCC2=O)c2ccccc2)cc1	0	2	-5	0	9.9*	-1	-1
O=C(CSc1nnc(-c2ccccc2)n1-c1ccc(Cl)cc1)Nc1cccc2ccccc12	x	5	-3	x	1	x	x
COC(=O)c1cc(-c2cccc3c2sc2ccccc23)c(=O)n2c1CCC2	x	-5	12	x	41*	-35	-28
O=C(Cc1ccccc1)Nc1cccc(NC(=O)c2cccs2)c1	0	4	-5	0	11*	-4	-1
O=C1NC(=S)S/C1=C\C=C\c1ccc([N+](=O)[O-])o1	14	1	-11	1	60*	32*	-8
COc1ccc(/C=N/Nc2nnc(C)n2N)cc1OC(C)=O	1	0	1	0	11*	-8	-2
CN(C)S(=O)(=O)N1CCC(Oc2cccc(C(=O)NCCC3=CCCCC3)c2)CC1	-3	-10	-15	0	11*	-12	-1
CCCCCn1nnnc1C1(C)CSCC(=O)N1Cc1ccco1 (stereo not given)	x	2	2	x	2	x	x
CCN(CC)S(=O)(=O)c1ccc(F)cc1	0	7	2	-1	11*	4	3
CCOP(=O)(OCC)C(Nc1cccc(C(F)(F)F)c1)c1ccc(Br)cc1 (stereo not given)	x	12*	-5	x	8	-8	-9
O=[N+]([O-])c1nccn1CC(O)CO (stereo not given)	x	8	15	-1	10*	-2	2
O=C(Cc1c[nH]c2ccccc12)Nc1ccc(Nc2cccnc2)cc1	x	-1	-67	x	-1	x	x
CCOC(=O)C(NC(=O)CC)(Nc1ccccc1)C(F)(F)F (stereo not given)	-1	11*	3	0	14*	-5	1
C[C@@H]1CN([C@@H](C)CO)C(=O)CCCn2cc(nn2)CO[C@H]1CN(C)C(=O)Nc1cccc(C(F)(F)F)c1	x	1	5	x	-1	x	x
CCOC(=O)Cn1cc(CN2C(C(=O)OC)CN(C3CCCC3)CCS2(=O)=O)nn1 (stereo not given)	x	4	14	x	8	x	x

Screens (PubChem)
